In ChEMBL document CHEMBL3576865, “Structure-activity relationships of lysophosphatidylserine analogs as agonists of G-protein-coupled receptors GPR34, P2Y10, and GPR174” (J Med Chem, 2015):
Active and inactive are the calls of the source. The rule behind the calls is not given here.

These molecules were tested against Putative P2Y purinoceptor 10 (Mus musculus) (UniProt Q8BFU7) (assay: Agonist activity at mouse P2Y10 receptor expressed in McA-RH7777 cells assessed as actin stress fiber formation at 1 uM after 30 mins by confocal microscopy).
Type: cell-based
In short: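 McA-RH7777 cells stably expressing mouse P2Y10, or mock retrovirus-infected, were grown on collagen I and serum-starved 1 h. They were stimulated with 1 μM compound in serum-free DMEM containing 0.01% fatty-acid-free BSA. […] F-actin fibers were imaged by confocal microscopy.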

Putative P2Y purinoceptor 10 (Mus musculus), sequence (Q8BFU7 whole entry): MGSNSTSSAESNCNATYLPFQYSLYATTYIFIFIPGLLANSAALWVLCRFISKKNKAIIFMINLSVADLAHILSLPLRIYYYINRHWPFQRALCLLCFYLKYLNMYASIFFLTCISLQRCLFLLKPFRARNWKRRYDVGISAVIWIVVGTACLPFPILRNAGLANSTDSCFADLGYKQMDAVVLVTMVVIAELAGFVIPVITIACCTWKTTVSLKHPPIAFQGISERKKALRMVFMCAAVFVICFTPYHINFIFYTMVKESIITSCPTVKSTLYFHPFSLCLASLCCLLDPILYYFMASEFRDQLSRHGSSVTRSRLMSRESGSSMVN

Row | SMILES | Activity
1 | CCCCCCCC/C=C\CCCCCCCC(=O)OC[C@@H](O)COP(=O)(O)OC[C@H](N)C(=O)O | Active
2 | CCCCCCCCCCCOc1ccccc1CCC(=O)OCC(F)(F)COP(=O)(O)OC[C@H](N)C(=O)O | Active
3 | CCCCCCCCCCCOc1cccc(CCC(=O)NC[C@@H](O)COP(=O)(O)O[C@@H](C)[C@H](N)C(=O)O)c1 | inactive
4 | CCCCCCCCCCCOc1ccccc1CCC(=O)OCCCOP(=O)(O)OC[C@H](N)C(=O)O | Active
